# In the library only some 2.4% were active in any assay of this set; here they are far more common.
# PREPL inh = human PREPL enzyme inhibition; recombinant PREPL, fluorescence polarization activity-based probe; inhibition, % at 5.96 µM; 320,000 tested, 0.68% active; in the data active = inhibition above about 43%
# Tb MetRS inh = Trypanosoma brucei MetRS inhibition; purified T. brucei MetRS, ATP depletion, Kinase-Glo luminescence; inhibition, % at 11.9 µM; 360,000 tested, 0.4% active; AID 624268;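 active = inhibition above a per-plate cutoff of the control wells' mean inhibition plus 3 SD, cut at about 5.5% in these data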
#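 Material: T. brucei methionyl-tRNA synthetase, purified; reagent: substrates ATP, L-methionine and bulk Escherichia coli tRNA; dosing: 11.9 µM single point; timing: 15 min plus 2 h at 25 °C; detection: luminescence of leftover ATP; evaluation: % inhibition; control set: DMSO-only wells as low control; replicates: singlicate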
# Rpn11 block = blocks the human proteasome subunit Rpn11; O00487; human 26S proteasome, Ub4-pepOG fluorescence polarization; 20S core pre-blocked with epoxomicin; inhibition, % at 20 µM; 360,000 tested, 0.59% active; AID 588493;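 active = inhibition at 20 µM, scaled to each plate's controls, above about 33%, limit read from the data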
# Target sequence (O00487 whole entry, looked up): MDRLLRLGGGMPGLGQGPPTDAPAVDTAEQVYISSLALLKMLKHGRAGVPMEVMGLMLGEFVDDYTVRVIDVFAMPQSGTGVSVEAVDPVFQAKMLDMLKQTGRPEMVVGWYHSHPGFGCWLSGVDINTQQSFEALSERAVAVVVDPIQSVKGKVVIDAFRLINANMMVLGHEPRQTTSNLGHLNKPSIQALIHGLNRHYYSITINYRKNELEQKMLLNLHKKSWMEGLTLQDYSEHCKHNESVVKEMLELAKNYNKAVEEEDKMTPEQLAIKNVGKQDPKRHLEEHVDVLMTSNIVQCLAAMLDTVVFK
# HNF4A DNA FP = change in binding of human HNF4 alpha to DNA. HNF4a-FITC DNA binding, fluorescence polarization, 1 h. 360,000 tested, 0.3% active. AID 1224865. activity change, % at 10 µM. P41235; in the data active = activity change above about 30%, passing the limit was not always enough
# CSN inh = inhibitors of human CSN-mediated cullin deneddylation. inhibition, % at 12.5 µM. 360,000 tested, 0.38% active. AID 651999. Purified CSN, SCF-Nedd8-OG deneddylation, fluorescence polarization;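 active = pattern-corrected inhibition above about 35%, with an unprinted fluorescence ratio check between 0.5 and 1.5, limit read from the data, passing the limit was not always enough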
# Target sequence (Q92905 whole entry, looked up, one chain of several): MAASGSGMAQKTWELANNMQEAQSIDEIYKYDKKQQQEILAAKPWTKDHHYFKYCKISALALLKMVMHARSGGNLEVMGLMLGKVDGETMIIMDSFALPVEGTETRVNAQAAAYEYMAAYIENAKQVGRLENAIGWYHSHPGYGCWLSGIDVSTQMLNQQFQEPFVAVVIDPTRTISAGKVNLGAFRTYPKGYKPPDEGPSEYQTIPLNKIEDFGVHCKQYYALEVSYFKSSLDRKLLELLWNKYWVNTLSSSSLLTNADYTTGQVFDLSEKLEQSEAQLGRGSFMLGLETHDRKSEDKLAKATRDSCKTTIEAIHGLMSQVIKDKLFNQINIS
#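 assay system = purified human Csn5 enzyme expressed in HEK293T cells | amount = 0.24 nM enzyme | buffer or medium = Tris/NaCl/DTT buffer, pH 7.5 | reagent = 10 nM SCFSkp2-Nedd8OG | compound = one concentration, 12.5 µM, 0.25% DMSO | times = 90 min reaction at room temperature | signal = FP | read-out basis = % inhibition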
# Neddyl block = cullin neddylation inhibition | P61081+Q13564 | TR-FRET cullin neddylation, biochemical | inhibition, % at 25 µM | 360,000 tested, 0.58% active | AID 651699; in the data active = inhibition above about 36%
# Rpn11 confirm = Rpn11 inhibition confirmation, single concentration; shares compounds with Rpn11 block; purified human 26S proteasome, Ub4-pepOG fluorescence polarization; proteasome pretreated with epoxomicin; inhibition, % at 20 µM; 1,900 tested, 29% active; AID 602318
# MMP-2 counter-1 = blocks human MMP-2, flagging nonselective RPN11 hits; shares compounds with Rpn11 block; recombinant MMP-2, FRET peptide cleavage fluorescence; inhibition, % at 20 µM; 1,900 tested, 4% active;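 also: human MMP-2 activated beforehand with APMA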
# Thrombin FP = counter-screen for RPN11 inhibitors: inhibition of bovine thrombin; AID 602333; bovine thrombin cleavage of Ub4-pepOG, fluorescence polarization; 1,900 tested, 13% active; inhibition, % at 20 µM; shares compounds with Rpn11 block;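 active = mean inhibition at least 40% at 20 µM, or signal 3 deviations below plate average, so some actives read negative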
# MMP-2 counter-2 = counter-screen for CSN deneddylation inhibitors: human MMP-2 inhibition; shares compounds with CSN inh; recombinant MMP-2, FRET substrate fluorescence, 60 min; inhibition, % at 16.6 µM; 540 tested, 33% active;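 active = corrected plate-normalized z-score of 5 or more, or -5 or less, or inhibition of 15% or more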
# Thrombin counter = counter-screen for CSN deneddylation inhibitors: bovine thrombin inhibition; shares compounds with CSN inh; bovine thrombin cleavage of Ub4-pepOG, fluorescence polarization; inhibition, % at 16.6 µM; 540 tested, 49% active; AID 720656;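 active = inhibition at or above a set limit, with a fluorescence interference ratio between 0.5 and a set maximum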
# HNF4a DNA conf = change in binding of human HNF4 alpha to DNA, retest. shares compounds with HNF4A DNA FP. HNF4A-FITC DNA binding, fluorescence polarization, 1 h. activity change, % at 12.5 µM. 210 tested, 99% active; call rule not given here
# Hits are given with their value; - = inactive; . = no result given; + = active, no number. Rule as the data show it, unless noted: active = inhibition above about 40%; inactive = the rest.
SMILES,PREPL inh,Tb MetRS inh,Rpn11 block,HNF4A DNA FP,CSN inh,Neddyl block,Rpn11 confirm,MMP-2 counter-1,Thrombin FP,HNF4a DNA conf,others
COc1ccc(CNC(=O)C2CCN(S(=O)(=O)c3c(C)noc3/C=C/N(C)C)CC2)cc1,-,-,-,-,-,-,.,.,.,.,
Cc1ccc(C)c(OCC(=O)NNC(=O)c2ccc(NC(=O)C3CC3)cc2)c1,.,-,-,-,-,-,.,.,.,.,
CN1/C(=C\P(=O)(N(C)C)N(C)C)C(C)(C)c2ccccc21,-,-,59.9,39.4,-,-,-,-,-,43.1,
COc1ccc(-c2ccc3c(c2)S(=O)(=O)c2cccc(C(=O)NC4CCCC4)c2C3=O)cc1OC,-,-,78.5,51.3,-,-,-,-,-,57.0,
CC(=O)Nc1ccc(C(=O)Nc2cccc(-c3cnc4ccccc4n3)c2)cc1,.,-,+,48.4,86.5,-,-,-,-,59.9,
CCCCN(C(=O)CSCC(=O)Nc1ccc(C)cc1)c1c(N)n(Cc2ccccc2)c(=O)[nH]c1=O,-,-,-,-,-,-,.,.,.,.,
Clc1cccc(CNc2ccn3nc(-c4cccs4)cc3n2)c1,.,-,-,-,-,-,.,.,.,.,
O=C(/C=C\Nc1ccc2c(c1)OCO2)c1ccc2c(c1)OCO2,-,-,37.7,80.8,-,-,-,-,-,85.0,
O=C(N/N=C/c1ccccn1)c1cc(-c2ccc3ccccc3c2)n[nH]1,-,-,136.9,-,40.9,-,84.9,-,57.5,.,MMP-2 counter-2=20.0;Thrombin counter=17.4
COc1ccc(NC(=O)CN(C)S(=O)(=O)c2ccc(C)cc2)c([N+](=O)[O-])c1,-,-,82.1,58.8,-,-,-,-,-,58.6,
Cc1ccc(NC2=CC(=O)CC(C)(C)C2)cc1F,-,-,-,-,-,-,.,.,.,.,
CC1(C)CC(=O)C=C(/C=C/c2ccccc2)C1,-,-,-,-,-,-,.,.,.,.,
COc1ccc(NC(=O)c2cc(-c3ccc(C)cc3)on2)cc1OC,-,-,-,-,-,-,.,.,.,.,
O=C1c2ccccc2S(=O)(=O)c2cc(N3CCOCC3)ccc21,-,-,47.6,44.5,-,-,44.2,-,-,50.4,
COc1cc(/C=C(/C#N)c2nc3ccccc3c(=O)[nH]2)ccc1O,-,-,140.5,46.5,80.4,-,-,-,-,57.9,
COc1cccc(NC(=O)/C=C/c2ccc(S(=O)(=O)N3CCOCC3)cc2)c1,-,-,-,-,-,-,.,.,.,.,
COc1cc(OC)cc(-c2noc(-c3csc([C@@H]4C[C@H](O)[C@@H](CO)O4)n3)n2)c1,.,-,-,-,-,-,.,.,.,.,
CC1=C(c2ccccc2)C(O)(c2ccccc2)C(C)C1=O (stereo unspecified),.,-,-,-,-,-,.,.,.,.,
O=C(CSc1ncnc2scc(-c3ccccc3)c12)N1CCN(Cc2ccc3c(c2)OCO3)CC1,-,-,50.0,45.7,-,-,-,-,-,36.7,
CSc1nsc(/C=C/Nc2ccc(Cl)cc2)c1C#N,-,-,43.0,40.4,-,-,-,-,-,60.9,
O=Cc1sc(Nc2ccccc2)nc1Cl,-,-,75.7,37.1,-,-,60.4,-,-,59.0,
COc1ccc2[nH]cc(/C=C/c3cc[n+](C)cc3)c2c1,-,-,116.5,52.1,-,-,114.1,-,114.2,113.7,
CN1C(=O)/C(=C/C=C2/CCCN2C)N(C)C1=S,-,-,46.7,45.6,-,-,56.0,-,-,82.0,
COc1ccc(-c2nc(SCC(=O)Nc3nccs3)c(-c3ccc(Cl)cc3)[nH]2)cc1,-,-,-,-,-,-,.,.,.,.,
Cn1c(=O)n(C)c2cc(CNC(=O)[C@H]3O[C@@H](n4ccc(=O)[nH]c4=O)[C@H](O)[C@@H]3O)ccc21,.,-,-,-,-,-,.,.,.,.,
SMILES,PREPL inh,Tb MetRS inh,Rpn11 block,HNF4A DNA FP,CSN inh,Neddyl block,Rpn11 confirm,MMP-2 counter-1,Thrombin FP,HNF4a DNA conf,others
O=C(NCc1ccccc1Cl)c1cc(=O)[nH]c2ccccc12,-,-,-,-,-,-,.,.,.,.,
Cc1nc2cc3c(cc2c(C)c1C(=O)OC(C)C)OCO3,-,-,-,-,-,-,.,.,.,.,
COc1cccc(-c2cc(C(=O)NCC3CCCO3)c3cc(C)cc(C)c3n2)c1 (stereo unspecified),-,-,-,-,-,-,.,.,.,.,
O=c1oc(=S)oc2c1[C@H](c1ccc(Cl)cc1)O[C@H](C1CC1)C2,.,-,.,-,-,-,.,.,.,.,
Cc1cc(Cl)ccc1NC(=O)CCN1C(=O)NC(C)(C)C1=O,-,-,-,-,-,-,.,.,.,.,
CCCN1CCc2c(sc(NC(=O)c3ccc(S(=O)(=O)N4CCCC4)cc3)c2C(N)=O)C1,-,-,47.4,41.4,-,-,-,-,-,53.8,
CC(C)n1c(NCc2ccccc2O)nc2ccccc21,-,-,-,-,-,-,.,.,.,.,
CSc1nsc(/C=C/Nc2ccc(F)cc2)c1C#N,-,-,64.4,51.2,-,-,-,-,-,46.2,
COc1cc2cccc(OC)c(=O)c2c(O)c1OC,-,-,-,-,-,-,.,.,.,.,
CCc1c(C)nc2cc(-c3ccccc3)[nH]n2c1=O,-,-,-,-,-,.,.,.,.,.,
O=C(/C=C\Nc1ccc2c(c1)OCO2)c1ccc(Cl)s1,-,-,35.8,88.0,-,-,-,-,-,61.3,
N#CCC(=O)Nc1ccc(C(=O)OCC(=O)NC(=O)NCc2ccco2)cc1,-,-,44.6,33.9,35.6,-,-,41.0,-,39.5,
COc1ccc(-n2c(C)cc(/C=C3\SC(=S)NC3=O)c2C)cc1,-,-,44.9,40.1,-,-,-,-,-,59.0,
CCCCn1c(/N=C/c2ccc(N(C)C)cc2)nc2ccccc21,-,-,51.5,48.7,-,-,72.5,-,59.1,81.0,
CN1C=CC(=CC=C2C=CC(=O)C=C2)C=C1,-,-,82.3,54.2,-,-,43.3,-,-,48.3,

# Screening results (PubChem)
